Reference: ChEMBL document CHEMBL5252514, “Conopeptide-Derived κ-Opioid Agonists (Conorphins): Potent, Selective, and Metabolic Stable Dynorphin A Mimetics with Antinociceptive Properties” (J Med Chem, 2016)
Where a SMILES comes first, the peptide text is derived from it.

target: Kappa-type opioid receptor (Homo sapiens, UniProt P41145); test: Displacement of [3H]U69593 from human kappa opioid receptor expressed in CHO-K1 cells incubated for 1 hr by 1450 microbeta scintillation counter analysis; type: cell-based
Sequence (P41145 whole entry): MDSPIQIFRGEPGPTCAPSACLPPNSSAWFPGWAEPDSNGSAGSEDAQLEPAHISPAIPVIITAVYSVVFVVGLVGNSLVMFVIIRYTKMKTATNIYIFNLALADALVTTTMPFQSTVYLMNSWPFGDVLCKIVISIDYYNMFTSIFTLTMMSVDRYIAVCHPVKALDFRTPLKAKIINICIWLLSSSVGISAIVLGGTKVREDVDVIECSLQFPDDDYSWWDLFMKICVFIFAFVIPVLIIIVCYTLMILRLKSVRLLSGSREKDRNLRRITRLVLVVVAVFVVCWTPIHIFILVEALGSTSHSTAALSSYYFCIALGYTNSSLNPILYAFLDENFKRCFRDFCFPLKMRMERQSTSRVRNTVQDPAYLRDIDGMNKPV
How it was run: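 Membranes from transiently KOR-transfected CHO-K1 cells (~2 µg/well) used in SPA with 3H-U69,593 (1 nM). Competitor ranged 1 pM–10 µM in 50 mM Tris-HCl pH 7.4, 5 mM MgCl2, 0.1% BSA. Incubated 1 h at room temperature with shaking. Nonspecific binding defined with 10 µM dynorphin A. Sigmoidal dose-response fit; at least three independent experiments in triplicate.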

Going from `N=C(N)NCCC[C@@H](NC(=O)[C@@H](CCCNC(=N)N)NC(=O)[C@@H]1CCCN1C(=O)c1ccccc1)C(=O)N[C@@H](CCC(N)=O)C(=O)N[C@@H](CC1CCCCC1)C(=O)N[C@H]1CC(=O)NC[C@@H](C(N)=O)NC1=O` to `N=C(N)NCCC[C@@H](NC(=O)[C@@H](CCCNC(=N)N)NC(=O)[C@@H]1CCCN1C(=O)c1ccccc1)C(=O)N[C@@H](CCC(N)=O)C(=O)N[C@@H](CC1CCCCC1)C(=O)N[C@H]1CSCSC[C@@H](C(N)=O)NC1=O`, the Ki falls from 233 nM to 15.8 nM (15-fold).

Going from `CC[C@H](C)[C@H](NC(=O)[C@H](CCC(N)=O)NC(=O)[C@H](CCCNC(=N)N)NC(=O)[C@H](C)NC(=O)[C@@H]1CSSC[C@H](NC(=O)[C@@H](N)CC(N)=O)C(=O)N1)C(=O)N[C@H]1CSSC[C@@H](C(N)=O)NC1=O` (HELM PEPTIDE1{N.C.C.A.R.Q.I.C.C.[am]}$PEPTIDE1,PEPTIDE1,2:R3-3:R3|PEPTIDE1,PEPTIDE1,8:R3-9:R3$$$V2.0) to `CC[C@H](C)[C@H](NC(=O)[C@H](CCC(N)=O)NC(=O)[C@H](C)NC(=O)[C@H](CCCNC(=N)N)NC(=O)[C@@H]1CSSC[C@H](NC(=O)[C@@H](N)CC(N)=O)C(=O)N1)C(=O)N[C@H]1CSSC[C@@H](C(N)=O)NC1=O` (HELM PEPTIDE1{N.C.C.R.A.Q.I.C.C.[am]}$PEPTIDE1,PEPTIDE1,2:R3-3:R3|PEPTIDE1,PEPTIDE1,8:R3-9:R3$$$V2.0), the Ki rises from 170 nM to 406 nM (2.4-fold).

Compared with `N=C(N)NCCC[C@@H](NC(=O)Cc1cccc(Cl)c1)C(=O)N[C@H](CCCNC(=N)N)C(=O)N[C@@H](CCC(N)=O)C(=O)N[C@@H](CC1CCCCC1)C(=O)N[C@H]1CSSC[C@@H](C(N)=O)NC1=O`, `N=C(N)NCCC[C@@H](NC(=O)Cc1cccc(Br)c1)C(=O)N[C@H](CCCNC(=N)N)C(=O)N[C@@H](CCC(N)=O)C(=O)N[C@@H](CC1CCCCC1)C(=O)N[C@H]1CSSC[C@@H](C(N)=O)NC1=O` is 1.8-fold lower in Ki: 2.1 nM for the first, 1.2 nM for the second.

Compared with `N=C(N)NCCC[C@@H](NC(=O)[C@@H](CCCNC(=N)N)NC(=O)[C@@H]1CCCN1C(=O)c1ccccc1)C(=O)N[C@@H](CCC(N)=O)C(=O)N[C@@H](CC1CCCCC1)C(N)=O`, `N=C(N)NCCC[C@@H](NC(=O)[C@@H](CCCNC(=N)N)NC(=O)[C@@H]1CCCN1C(=O)c1ccccc1)C(=O)N[C@@H](CCC(N)=O)C(=O)N[C@@H](CC1CCCCC1)C(=O)N1CCSSC[C@@H](C(N)=O)NC(=O)C1` is 110-fold lower in Ki: 22500 nM for the first, 199 nM for the second.

Compared with `N=C(N)NCCC[C@@H](NC(=O)c1ccc(F)cc1)C(=O)N[C@H](CCCNC(=N)N)C(=O)N[C@@H](CCC(N)=O)C(=O)N[C@@H](CC1CCCCC1)C(=O)N[C@H]1CSSC[C@@H](C(N)=O)NC1=O`, `N=C(N)NCCC[C@@H](NC(=O)Cc1ccc(F)cc1)C(=O)N[C@H](CCCNC(=N)N)C(=O)N[C@@H](CCC(N)=O)C(=O)N[C@@H](CC1CCCCC1)C(=O)N[C@H]1CSSC[C@@H](C(N)=O)NC1=O` is 4.5-fold lower in Ki: 5.4 nM for the first, 1.2 nM for the second. The second binds more tightly here.

`CC[C@H](C)[C@H](NC(=O)[C@H](CCCN=C(N)N)NC(=O)[C@H](CCCN=C(N)N)NC(=O)[C@H](CC(C)C)NC(=O)[C@H](Cc1ccccc1)NC(=O)CNC(=O)CNC(=O)[C@@H](N)Cc1ccc(O)cc1)C(=O)N[C@@H](CCCN=C(N)N)C(=O)N1CCC[C@H]1C(=O)N[C@@H](CCCCN)C(=O)N[C@@H](CC(C)C)C(=O)N[C@@H](CCCCN)C(N)=O` and `N=C(N)NCCC[C@@H](NC(=O)[C@@H](CCCNC(=N)N)NC(=O)[C@@H]1CCCN1C(=O)c1ccccc1)C(=O)N[C@@H](CCCCN)C(=O)N[C@@H](CC1CCCCC1)C(=O)N[C@H]1CSSC[C@@H](C(N)=O)NC1=O` are within 1.5-fold of each other in Ki: 0.4 nM for the first, 0.59 nM for the second.

Going from `N=C(N)NCCC[C@@H](NC(=O)[C@@H](CCCNC(=N)N)NC(=O)[C@@H]1CCCN1C(=O)c1ccccc1)C(=O)N[C@@H](CCC(=O)O)C(=O)N[C@@H](CC1CCCCC1)C(=O)N[C@H]1CSSC[C@@H](C(N)=O)NC1=O` to `N=C(N)NCCC[C@@H](NC(=O)[C@@H](CCCNC(=N)N)NC(=O)[C@@H]1CCCN1C(=O)c1ccccc1)C(=O)N[C@@H](CC(=O)O)C(=O)N[C@@H](CC1CCCCC1)C(=O)N[C@H]1CSSC[C@@H](C(N)=O)NC1=O`, the Ki falls from 19.4 nM to 10.2 nM (1.9-fold). The second binds more tightly here.

Compared with `CC[C@H](C)[C@H](NC(=O)[C@H](CCC(N)=O)NC(=O)[C@H](CCCNC(=N)N)NC(=O)[C@H](Cc1c[nH]cn1)NC(=O)[C@@H]1CSSC[C@H](NC(=O)[C@@H](N)CC(N)=O)C(=O)N1)C(=O)N[C@H]1CSSC[C@@H](C(N)=O)NC1=O` (HELM PEPTIDE1{N.C.C.H.R.Q.I.C.C.[am]}$PEPTIDE1,PEPTIDE1,2:R3-3:R3|PEPTIDE1,PEPTIDE1,8:R3-9:R3$$$V2.0), `CC[C@H](C)[C@H](NC(=O)[C@H](CCC(N)=O)NC(=O)[C@H](Cc1c[nH]cn1)NC(=O)[C@H](CCCNC(=N)N)NC(=O)[C@@H]1CSSC[C@H](NC(=O)[C@@H](N)CC(N)=O)C(=O)N1)C(=O)N[C@H]1CSSC[C@@H](C(N)=O)NC1=O` (HELM PEPTIDE1{N.C.C.R.H.Q.I.C.C.[am]}$PEPTIDE1,PEPTIDE1,2:R3-3:R3|PEPTIDE1,PEPTIDE1,8:R3-9:R3$$$V2.0) is 1.6-fold lower in Ki: 137 nM for the first, 85 nM for the second. The second binds more tightly here.

Compared with `N=C(N)NCCC[C@@H](NC(=O)[C@@H]1CCC(=O)N1)C(=O)N[C@H](CCCNC(=N)N)C(=O)N[C@@H](CCC(N)=O)C(=O)N[C@@H](CC1CCCCC1)C(=O)N[C@H]1CCSSCC[C@@H](C(N)=O)NC1=O`, `N=C(N)NCCC[C@@H](NC(=O)[C@@H]1CCC(=O)N1)C(=O)N[C@H](CCCNC(=N)N)C(=O)N[C@@H](CCC(N)=O)C(=O)N[C@@H](CC1CCCCC1)C(=O)N[C@H]1CSSCC[C@@H](C(N)=O)NC1=O` is 6.5-fold higher in Ki: 241 nM for the first, 1570 nM for the second. The first binds more tightly here.

Going from `N=C(N)NCCC[C@H](NC(=O)[C@@H]1CCC(=O)N1)C(=O)N[C@@H](CCCNC(=N)N)C(=O)N[C@@H](CCC(N)=O)C(=O)N[C@@H](CC1CCCCC1)C(=O)N[C@H]1CCCCN(CC(N)=O)C1=O` (HELM PEPTIDE1{[Glp].R.R.Q.[Cha].[NC(=O)CN1CCCC[C@H](N[*:1])C1=O]}$$$$V2.0) to `N=C(N)NCCC[C@@H](NC(=O)c1cccc(Cl)c1)C(=O)N[C@H](CCCNC(=N)N)C(=O)N[C@@H](CCC(N)=O)C(=O)N[C@@H](CC1CCCCC1)C(=O)N[C@H]1CSSC[C@@H](C(N)=O)NC1=O`, the Ki falls from 12900 nM to 6.7 nM (1900-fold).

Compared with `C[C@H](NC(=O)[C@H](CCC(N)=O)NC(=O)[C@H](CCCNC(=N)N)NC(=O)[C@H](CCCNC(=N)N)NC(=O)[C@@H]1CSSC[C@H](NC(=O)[C@@H](N)CC(N)=O)C(=O)N1)C(=O)N[C@H]1CSSC[C@@H](C(N)=O)NC1=O` (HELM PEPTIDE1{N.C.C.R.R.Q.A.C.C.[am]}$PEPTIDE1,PEPTIDE1,2:R3-3:R3|PEPTIDE1,PEPTIDE1,8:R3-9:R3$$$V2.0), `CC(C)[C@H](NC(=O)[C@H](CCC(N)=O)NC(=O)[C@H](CCCNC(=N)N)NC(=O)[C@H](CCCNC(=N)N)NC(=O)[C@@H]1CSSC[C@H](NC(=O)[C@@H](N)CC(N)=O)C(=O)N1)C(=O)N[C@H]1CSSC[C@@H](C(N)=O)NC1=O` (HELM PEPTIDE1{N.C.C.R.R.Q.V.C.C.[am]}$PEPTIDE1,PEPTIDE1,2:R3-3:R3|PEPTIDE1,PEPTIDE1,8:R3-9:R3$$$V2.0) is 3.7-fold lower in Ki: 2450 nM for the first, 664 nM for the second.

First: CC[C@H](C)[C@@H]1NC(=O)[C@H](CCC(N)=O)NC(=O)[C@H](CCCNC(=N)N)NC(=O)[C@H](CCCNC(=N)N)NC(=O)[C@@H]2CSSC[C@H](NC1=O)C(=O)N[C@H](C(N)=O)CSSC[C@H](NC(=O)[C@@H](N)CC(N)=O)C(=O)N2 (HELM PEPTIDE1{N.C.C.R.R.Q.I.C.C.[am]}$PEPTIDE1,PEPTIDE1,2:R3-9:R3|PEPTIDE1,PEPTIDE1,3:R3-8:R3$$$V2.0)
Second: CC[C@H](C)[C@@H]1NC(=O)[C@H](CCC(N)=O)NC(=O)[C@H](CCCNC(=N)N)NC(=O)[C@H](CCCNC(=N)N)NC(=O)[C@@H]2CSSC[C@@H](C(N)=O)NC(=O)[C@H](CSSC[C@H](NC(=O)[C@@H](N)CC(N)=O)C(=O)N2)NC1=O (HELM PEPTIDE1{N.C.C.R.R.Q.I.C.C.[am]}$PEPTIDE1,PEPTIDE1,2:R3-8:R3|PEPTIDE1,PEPTIDE1,3:R3-9:R3$$$V2.0)
The Ki of the first is 2.5-fold lower: 580 nM for the first, 1470 nM for the second. The first binds more tightly here.

Going from `N=C(N)NCCC[C@@H](NC(=O)[C@@H](CCCNC(=N)N)NC(=O)[C@@H]1CCCN1C(=O)c1ccccc1)C(=O)N[C@@H](CCC(N)=O)C(=O)N[C@@H](CC1CCCCC1)C(=O)N1C[C@@H]2C[C@H]1C(=O)N[C@H](C(N)=O)CSS2` to `N=C(N)NCCC[C@@H](NC(=O)[C@@H](CCCNC(=N)N)NC(=O)[C@@H]1CCCN1C(=O)c1ccccc1)C(=O)N[C@@H](CC(N)=O)C(=O)N[C@@H](CC1CCCCC1)C(=O)N[C@H]1CSSC[C@@H](C(N)=O)NC1=O`, the Ki falls from 786 nM to 0.61 nM (1300-fold).

Going from `CC[C@H](C)[C@H](NC(=O)[C@H](CCC(N)=O)NC(=O)[C@H](CCCNC(=N)N)NC(=O)[C@H](CCCNC(=N)N)NC(=O)[C@@H]1CSSC[C@H](NC(=O)[C@@H](N)CC(N)=O)C(=O)N1)C(N)=O` (HELM PEPTIDE1{N.C.C.R.R.Q.I.[am]}$PEPTIDE1,PEPTIDE1,2:R3-3:R3$$$V2.0) to `CC[C@H](C)[C@H](NC(=O)[C@H](CCC(N)=O)NC(=O)[C@H](CCCNC(=N)N)NC(=O)[C@H](CCCCN)NC(=O)[C@@H]1CSSC[C@H](NC(=O)[C@@H](N)CC(N)=O)C(=O)N1)C(=O)N[C@H]1CSSC[C@@H](C(N)=O)NC1=O` (HELM PEPTIDE1{N.C.C.K.R.Q.I.C.C.[am]}$PEPTIDE1,PEPTIDE1,2:R3-3:R3|PEPTIDE1,PEPTIDE1,8:R3-9:R3$$$V2.0), the Ki falls from 14700 nM to 426 nM (35-fold).

First: N=C(N)NCCC[C@@H](NC(=O)[C@@H](CCCNC(=N)N)NC(=O)[C@@H]1CCCN1C(=O)c1ccccc1)C(=O)N[C@@H](CC1CCCCC1)C(=O)N[C@H]1CSSCC(C(N)=O)NC1=O (single isomer, unassigned)
Second: C[C@H](NC(=O)[C@@H](CCCNC(=N)N)NC(=O)[C@@H](CCCNC(=N)N)NC(=O)[C@@H]1CCCN1C(=O)c1ccccc1)C(=O)N[C@@H](CC1CCCCC1)C(=O)N[C@H]1CSSC[C@@H](C(N)=O)NC1=O
The Ki of the first is 210-fold higher: 60 nM for the first, 0.29 nM for the second. The second binds more tightly here.

First: N=C(N)NCCC[C@@H](NC(=O)[C@@H](CCCNC(=N)N)NC(=O)[C@@H]1CCCN1C(=O)c1ccc([N+](=O)[O-])cc1)C(=O)N[C@@H](CCC(N)=O)C(=O)N[C@@H](CS)C(=O)N[C@@H](CC1CCCCC1)C(=O)N[C@H]1CSSC[C@@H](C(N)=O)NC1=O
Second: N=C(N)NCCC[C@@H](NC(=O)[C@@H](CCCNC(=N)N)NC(=O)[C@@H]1CCCN1C(=O)c1ccccc1)C(=O)N[C@@H](Cc1ccccc1)C(=O)N[C@@H](CC1CCCCC1)C(=O)N[C@H]1CSSC[C@@H](C(N)=O)NC1=O
The Ki of the first is 3.7-fold higher: 2.2 nM for the first, 0.59 nM for the second.
